Usually IC50 stands for the concentration at which inhibition is half-maximal. Low readings indicate higher potency, high ones lower potency. A word on the ED50: it is the dose that gives a 50% effect, or the effect in half of the subjects. A lower ED50 goes with greater potency. A word on the inhibition: it is how much of the control response was suppressed. The low end stands for a weak effect, the high end for a strong effect.

Assay [1] concerns the target Glutamate receptor ionotropic, kainate. Kind of assay: Antagonism at Ionotropic glutamate receptor kainate by inhibition of depolarizations induced by 10 uM kainic acid in rat cortical slice preparation. The assay is classed as functional.
The target of assay [2] is Glutamate NMDA receptor. The experiment in a line: Antagonism at NMDA receptor by inhibition of depolarizations induced by 40 uM NMDA in rat cortical slice preparation. The assay is classed as functional.
The target of assay [3] is T1, Glutamate receptor ionotropic, AMPA (Rattus norvegicus, UniProt P19490+P19491+P19492+P19493). The experiment in a line: Antagonism at AMPA receptor by inhibition of depolarizations induced by 40 uM AMPA in rat cortical slice preparation. The assay is classed as functional.
In assay [4] the target is T1, Glutamate receptor ionotropic, AMPA. The experiment in a line: (§1) Binding affinity against Ionotropic glutamate receptor AMPA using [3H]AMPA 19755 radioligand. The assay is classed as protein-complex assay.
The target of assay [5] is Glutamate NMDA receptor. The experiment in a line: Affinity of [3H]-CGS- 19755 radioligand to rat N-methyl-D-aspartate (NMDA) receptor. The assay is classed as protein-complex assay.
For assay [6], the target named is Glutamate receptor ionotropic, kainate. The experiment in a line: Binding affinity against Ionotropic glutamate receptor kainate using [3H]-Kainic acid 19755 radioligand. The assay is classed as protein-complex assay. Put shortly:
(§2)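 Displacement of radioligand binding in rat cortical tissue: [3H]AMPA for AMPA sites, [3H]kainic acid for kainate sites. Assays run in triplicate unless otherwise indicated; some IC50 values come from a single assay.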

For assay [7], the system named is Mus musculus. The experiment in a line: Effective dose to block maximal electroshock-induced convulsions in mice, administered intraperitoneally. It counts as functional. As to conditions: ip. (Protection in the maximal electroshock model is a classic sign of anticonvulsant action.)
Assay [8] has as its system Mus musculus. Kind of assay: Effective dose to block ATPA-induced muscle rigidity in mice at a dose of 30 mg/kg administered intraperitoneally. Conditions: ip.
Assay [9] deals with Mus musculus. Kind of assay: (§3) Effective dose to produce neurological impairments in mice using the horizontal screen assay, administered intraperitoneally. The assay is classed as functional. Conditions: ip. Put shortly: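 Mice dosed ip 30 min beforehand are placed on a horizontal screen, which is then turned upside down. Unimpaired mice climb back to the top within 2 min.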

Assay [10] relates to Mus musculus. Described as §3. The assay is classed as functional. As to conditions: ip. Put shortly: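 Mice dosed intraperitoneally 30 min before testing were placed on a horizontal screen, which was then turned upside down. Unimpaired mice climb back to the top within 2 min; failure indicates neurological impairment. This was done before MES testing.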
The source holds these as a separate data set.

Assay [11] concerns the target T2, Glutamate receptor ionotropic, AMPA (Rattus norvegicus) (UniProt P19491+P19492+P19493+P19490). The experiment in a line: Compound was tested for AMPA receptor antagonistic activity by measuring its ability to inhibit depolarizations induced by 40 uM AMPA in rat cortical slice preparation at 100 uM. The assay is classed as functional.
Assay [12] addresses T2, Glutamate receptor ionotropic, AMPA (Rattus norvegicus). The assay is described as §1. The assay is classed as protein-complex assay. As to conditions: concentration not given here. Put shortly:
as §2

The target of assay [13] is Glutamate NMDA receptor. The experiment in a line: Compound was tested for NMDA receptor antagonistic activity by measuring its ability to inhibit depolarizations induced by 40 uM NMDA in rat cortical slice preparation. The assay is classed as functional.
Assay [14] addresses T1, Glutamate receptor ionotropic, AMPA. Kind of assay: Compound was tested for Ionotropic glutamate receptor AMPA antagonistic activity by measuring its ability to inhibit depolarizations induced by 40 uM AMPA in rat cortical slice preparation. It counts as functional.
The target of assay [15] is Glutamate receptor ionotropic, kainate. Kind of assay: Compound was tested for Ionotropic glutamate receptor kainate antagonistic activity by measuring its ability to inhibit depolarizations induced by 10 uM kainic acid in rat cortical slice preparation. The assay is classed as functional.

`CCOC(=O)[C@@H]1C[C@H]2C[C@@H](CCC(=O)NS(C)(=O)=O)CC[C@H]2CN1C(=O)OC`: the IC50 (in [1]; against Glutamate NMDA receptor [2]; in [3]; in [4]; at Glutamate NMDA receptor [5]; in assay [6]) was over 100 µM each time.

Turning to `O=C(O)[C@@H]1C[C@H]2C[C@H](CCc3cc(O)no3)CC[C@H]2CN1`, the ED50 was 31.1 mg/kg in the assay on Mus musculus [7], 8.8 mg/kg in the assay on Mus musculus [8] and over 100 mg/kg with Mus musculus [9]. The IC50 (in [4]; on Glutamate NMDA receptor [5]; in assay [6]) was over 100 µM each time.

As to `O=C(O)[C@@H]1C[C@H]2C[C@@H](CS(=O)(=O)c3nnc[nH]3)CC[C@H]2CN1` (stereo in doubt; 36), the ED50 came to 25.2 mg/kg in the assay with Mus musculus [10] and 9.5 mg/kg in the assay on Mus musculus [7]. The IC50 was 10 µM in assay [1], over 100 µM at Glutamate NMDA receptor [2], 2.16 µM in assay [3] and 1.7 µM in assay [4].

As for `O=C(O)[C@@H]1C[C@H]2C[C@@H](Cn3nnc(S)n3)CC[C@H]2CN1` (racemic), the IC50 in assay [1] is over 100 µM; at Glutamate NMDA receptor [2], over 100 µM; on Glutamate NMDA receptor [5] it was over 10 µM; in [6] it was over 100 µM. Moreover, the inhibition in [11] came out at 55%; in [12], 57.9%.

With `O=C(O)[C@@H]1C[C@H]2C[C@@H](CSc3nn[nH]n3)CC[C@H]2CN1` (racemic), the IC50 is 0.9 µM in assay [4]; over 100 µM on Glutamate NMDA receptor [13]; 29.4 µM at Glutamate NMDA receptor [5]; 19.8 µM in [14]; 30.1 µM in [6].

`O=C(O)[C@@H]1C[C@H]2C[C@@H](CNc3nn[nH]n3)CC[C@H]2CN1` (racemic): the IC50 (in [1]; against Glutamate NMDA receptor [2]; in assay [3]; in assay [4]; at Glutamate NMDA receptor [5]; in assay [6]) was over 100 µM in each case.

Turning to `O=C(O)[C@H]1C[C@@H]2C[C@H](CS(=O)(=O)c3nc[nH]n3)CC[C@@H]2CN1`, the figures for the IC50 (in assay [4]; at Glutamate NMDA receptor [5]; in assay [6]) were 23.6 µM, 60.9 µM and over 100 µM, respectively.

On to `O=C(O)[C@@H]1C[C@H]2C[C@H](CSc3nn[nH]n3)CC[C@H]2CN1` (stereo in doubt; (-)28), for which the IC50 in assay [15] was over 100 µM; in [4] it was 70.5 µM; against Glutamate NMDA receptor [13], 62.2 µM; at Glutamate NMDA receptor [5], 29.8 µM; in assay [14] it was over 100 µM; in [6] it was over 100 µM.

Consider `O=C(O)[C@@H]1C[C@H]2C[C@H](CCc3nnn[nH]3)CC[C@H]2CN1` (stereo in doubt; (+)49), for which the IC50 was found to be 28.9 µM in assay [1], 21.9 µM in assay [3], 31.5 µM in assay [4] and 87 µM in [6].

On to `O=C(O)[C@@H]1C[C@H]2C[C@@H](CSc3nc[nH]n3)CC[C@H]2CN1`, for which the IC50 in [15] was over 100 µM; in [4], over 10 µM; at Glutamate NMDA receptor [13], over 100 µM; at Glutamate NMDA receptor [5], over 10 µM; in [14], 68.8 µM; in assay [6], over 10 µM.

For `O=C(O)[C@@H]1C[C@H]2C[C@@H](CCS(=O)(=O)O)CC[C@H]2CN1`, the 50% inhibitory concentration (IC50) in assay [1] was 100 µM; on Glutamate NMDA receptor [2] it was over 100 µM; in assay [3], 31.4 µM; in assay [4], 11.6 µM; at Glutamate NMDA receptor [5] it was 61.8 µM; in assay [6], over 100 µM.

`O=C(O)[C@@H]1C[C@H]2C[C@H](CSc3nn[nH]n3)CC[C@H]2CN1` (stereo in doubt; (+/-)28): the IC50 in [4] is 4.9 µM; against Glutamate NMDA receptor [13], over 100 µM; on Glutamate NMDA receptor [5], 47.9 µM; in [14] it was 6.1 µM; in [6], 37.3 µM.

For `O=C(CC[C@H]1CC[C@H]2CN[C@H](C(=O)O)C[C@H]2C1)Nc1nn[nH]n1`, the IC50 was 71 µM in [1]; 84 µM against Glutamate NMDA receptor [2]; 19 µM in [3]; 72.6 µM in assay [4]; over 100 µM at Glutamate NMDA receptor [5]; over 100 µM in [6].

For the compound `O=C(O)[C@@H]1C[C@H]2C[C@@H](CSc3nn[nH]n3)CC[C@H]2CN1`, the IC50 in [15] is over 31.6 µM; in assay [4], 0.6 µM; against Glutamate NMDA receptor [13], 22.9 µM; at Glutamate NMDA receptor [5] it was 18.1 µM; in assay [14], 1.4 µM; in assay [6], 15.7 µM. In addition, the ED50 in the assay with Mus musculus [7] was determined as 8.5 mg/kg; with Mus musculus [8], 8.1 mg/kg; in the assay on Mus musculus [9] it was 20.1 mg/kg.

As to `O=C(O)[C@H]1C[C@@H]2C[C@H](CSc3nn[nH]n3)CC[C@@H]2CN1`, the IC50 was over 31.6 µM in assay [15]; 22.1 µM in [4]; over 100 µM against Glutamate NMDA receptor [13]; over 10 µM on Glutamate NMDA receptor [5]; 19.8 µM in assay [14]; over 100 µM in assay [6].

In the case of `CCOC(=O)[C@@H]1C[C@H]2C[C@@H](CCP(=O)(OCC)OCC)CC[C@H]2CN1C(=O)OC`, the IC50 (in assay [1]; at Glutamate NMDA receptor [2]; in assay [3]; in assay [4]; on Glutamate NMDA receptor [5]) was over 100 µM in each case.

Consider `O=C(O)[C@@H]1C[C@H]2C[C@@H](CCCc3nnn[nH]3)CC[C@H]2CN1`, for which the ED50 with Mus musculus [10], in the assay on Mus musculus [7] and in the assay on Mus musculus [8] was over 100 mg/kg in each case.

As to `O=C(O)[C@@H]1C[C@H]2C[C@@H](CCc3nn[nH]n3)CC[C@H]2CN1` (racemic) [TEZAMPANEL ANHYDROUS], the ED50 in the assay on Mus musculus [10] was 19.6 mg/kg; in the assay with Mus musculus [7] it was 9 mg/kg; in the assay on Mus musculus [8], 3.6 mg/kg.

As to `CCOC(=O)[C@@H]1C[C@H]2C[C@@H](CCc3cc(OC)no3)CC[C@H]2CN1C(=O)OC`, the IC50 against Glutamate NMDA receptor [2] and on Glutamate NMDA receptor [5] was over 100 µM each time.

Take `O=C(O)[C@@H]1C[C@H]2C[C@@H](CCc3nn[nH]n3)CC[C@H]2CN1` [TEZAMPANEL ANHYDROUS]: the half-inhibitory concentration (IC50) is 1.8 µM in assay [3], 14 µM in assay [4], 12.1 µM at Glutamate NMDA receptor [5] and 28.1 µM in [6].

As to `O=C(O)[C@H]1C[C@@H]2C[C@@H](CSc3nn[nH]n3)CC[C@@H]2CN1`, the IC50 in assay [15] is 29.1 µM; in assay [4], 17.8 µM; against Glutamate NMDA receptor [13], over 100 µM; on Glutamate NMDA receptor [5], over 100 µM; in [14], 9 µM; in [6] it was 27.9 µM.

Turning to `O=C(O)[C@@H]1C[C@H]2C[C@@H](CS(=O)(=O)c3nnc[nH]3)CC[C@H]2CN1` (stereo in doubt; (-)36), the half-maximal inhibitory concentration (IC50) in [4] is 0.6 µM; on Glutamate NMDA receptor [5], over 100 µM; in [6] it was over 100 µM.

Turning to `O=C(O)[C@H]1C[C@@H]2C[C@H](CCc3nnn[nH]3)CC[C@@H]2CN1`, the IC50 in assay [1], in assay [3], in assay [4] and in [6] was over 100 µM in each case.

For the compound `O=C(O)CC[C@@H]1CC[C@H]2CN[C@H](C(=O)O)C[C@H]2C1`, the IC50 (in [1]; against Glutamate NMDA receptor [2]; in assay [3]; in [4]; at Glutamate NMDA receptor [5]; in assay [6]) was over 100 µM throughout.

Turning to `O=C(O)[C@@H]1C[C@H]2C[C@H](CCc3nnn[nH]3)CC[C@H]2CN1` (stereo in doubt; (-)49), the IC50 at Glutamate NMDA receptor [5] amounted to 76.9 µM.

In the case of `O=C(O)[C@@H]1C[C@H]2C[C@H](CCP(=O)(O)O)CC[C@H]2CN1`, the IC50 is over 100 µM in assay [1]; over 100 µM on Glutamate NMDA receptor [2]; over 100 µM in [3]; over 10 µM in assay [4]; over 10 µM at Glutamate NMDA receptor [5].

On to `O=C(O)[C@@H]1C[C@H]2C[C@H](CCS(=O)(=O)O)CC[C@H]2CN1`, for which the IC50 (in assay [1]; at Glutamate NMDA receptor [2]; in assay [3]; in assay [4]; on Glutamate NMDA receptor [5]; in assay [6]) was over 100 µM throughout.

Consider `CCOC(=O)[C@@H]1C[C@H]2C[C@@H](CCC(=O)NS(=O)(=O)c3ccccc3)CC[C@H]2CN1C(=O)OC`, for which the IC50 (in assay [1]; against Glutamate NMDA receptor [2]; in assay [3]; in [4]; on Glutamate NMDA receptor [5]; in [6]) was over 100 µM in each case.

The values above are taken from ChEMBL document CHEMBL1129329, “Structure-activity studies of 6-substituted decahydroisoquinoline-3-carboxylic acid AMPA receptor antagonists. 2. Effects of distal acid bioisosteric substitution, absolute stereochemical preferences, and in vivo activity” (J Med Chem, 1996).
